A short description of series [1]: Half life in rat at 1 mg/kg, iv and 2 mg/kg, po. It counts as ADME, organism-based. To be noted: in vivo. The essentials:
(§1)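 Rat PK: iv 1 mg/kg paired with oral 3 mg/kg or 2 mg/kg; values are the mean from three animals. Oral bioavailability was measured with the sodium salt in 1% methylcellulose vehicle.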

Series [2] is described as follows: Half life in dog at 1 mg/kg, iv and 1 mg/kg, po. Type of series: ADME, organism-based, Canis lupus familiaris. To be noted: in vivo. The essentials: (§2)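 Dog PK: iv and oral doses each 1 mg/kg; data from a single animal. Oral bioavailability was measured with the sodium salt in 1% methylcellulose vehicle.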
Series [3] in a line: Volume of distribution at steady state in rat at 1 mg/kg, iv and 2 mg/kg, po. Type of series: ADME, organism-based. To be noted: in vivo, read-out: Vdss. The essentials:
as §1

A short description of series [4]: Oral bioavailability in rat at 2 mg/kg. Type of series: ADME, organism-based. To be noted: in vivo. The essentials: as §1
Series [5] can be described thus: Volume of distribution at steady state in dog at 1 mg/kg, iv and 1 mg/kg, po. To be noted: in vivo, read-out: Vdss. It counts as ADME, organism-based, Canis lupus familiaris. The essentials: as §2
A short description of series [6]: Clearance in dog blood at 1 mg/kg, iv and 1 mg/kg, po. It counts as ADME, organism-based, Canis lupus familiaris. The essentials:
as §2

The target in series [7] is T1, Gamma-secretase (Homo sapiens) (UniProt Q96BI3+Q9NZ42+Q8WW43+P49768+Q92542+P49810). The experiment in a line: Inhibition of gamma-secretase in human SHSY5Y cells expressing human recombinant APP assessed as amyloid beta40 formation at 20 uM by ELISA. To be noted: SH-SY5Y.
Series [8] in a line: Inhibition of gamma-secretase expressed in african green monkey CV1 cells coexpressing Gal4 DNA-binding/transactivation domain assessed as inhibition of notch processing by luciferase reporter assay. It counts as cell-based. To be noted: CV-1. In general terms: A reporter such as luciferase makes a cellular process visible.
For series [9], the target named is Gamma-secretase. Nature of the series: Inhibition of gamma-secretase in human SHSY5Y cells expressing human recombinant APP assessed as amyloid beta40 formation by ELISA. It counts as cell-based. To be noted: sh-sy5y; in the assay text read “amyloid beta42 formation” for “amyloid beta40 formation”. The essentials:
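SH-SY5Y cells overexpressing human APP Swedish variant exposed to compound for 48 h; Aβ40 (and Aβ42) in the cell medium quantified by ELISA, either Meso Scale Discovery or AlphaLISA format. Compounds also cross-screened for inhibition of Notch processing.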
(In an ELISA, binding on a coated surface is turned into a signal by an enzyme label.)

Series [10] is described as follows: Oral bioavailability in dog at 1 mg/kg. It counts as ADME, organism-based, Canis lupus familiaris. To be noted: in vivo. The essentials: as §2
The target in series [11] is Gamma-secretase. The experiment in a line: Inhibition of gamma-secretase in human SHSY5Y cells expressing human recombinant APP assessed as amyloid beta42 formation by ELISA. Type of series: cell-based. To be noted: sh-sy5y; in the assay text read “amyloid beta40 formation” for “amyloid beta42 formation”. The essentials:
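SH-SY5Y cells overexpressing human APP Swedish variant were incubated with compound for 48 h. Secreted Aβ42 and Aβ40 were measured by immunoassay (MSD electrochemiluminescence or AlphaLISA).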

Series [12] is described as follows: Clearance in rat blood at 1 mg/kg, iv and 2 mg/kg, po. It counts as ADME, organism-based. The essentials: as §1
Series [13] is described as follows: Clearance in rat blood at 1 mg/kg, iv and 3 mg/kg, po. It counts as ADME, organism-based. The essentials:
as §1

The target in series [14] is Gamma-secretase. The experiment in a line: Inhibition of gamma-secretase in human SHSY5Y cells expressing human recombinant APP assessed as decrease in total Abeta level after 24 hrs by DELFIA. To be noted: sh-sy5y. Type of series: cell-based.
A short description of series [15]: Volume of distribution at steady state in mouse at 3 mg/kg, iv and 10 mg/kg, po. Type of series: ADME, organism-based. To be noted: in vivo, read-out: Vdss. The essentials: (§3)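 Mouse PK: single iv dose of 3 mg/kg and oral dose of 10 mg/kg; data are the mean from three animals.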
Series [16] in a line: Half life in mouse at 3 mg/kg, iv and 10 mg/kg, po. To be noted: in vivo. Type of series: ADME, organism-based. The essentials:
as §3

Series [17] in a line: Oral bioavailability in rat at 3 mg/kg. Type of series: ADME, organism-based. To be noted: in vivo. The essentials:
as §1

Series [18] is described as follows: Clearance in mouse blood at 3 mg/kg, iv and 10 mg/kg, po. It counts as ADME, organism-based. The essentials: as §3
Series [19] is described as follows: Half life in rat at 1 mg/kg, iv and 3 mg/kg, po. Type of series: ADME, organism-based. To be noted: in vivo. The essentials: as §1
For the next series, the system named is SH-SY5Y. Nature of the series: Cytotoxicity against human SH-SY5Y cells after 24 hrs by WST1 assay. Type of series: cell-based. For orientation: Tetrazolium dyes change colour on reduction, which living cells bring about.
Series [20] can be described thus: Volume of distribution at steady state in rat at 1 mg/kg, iv and 3 mg/kg, po. Type of series: ADME, organism-based. To be noted: in vivo, read-out: Vdss. The essentials:
as §1

Series [21] can be described thus: Drug level in mouse blood at 5 mg/kg, po after 2 hrs. It counts as ADME, organism-based. The arrangement: dose 5 mg/kg, route oral. To be noted: read-out: Drug uptake. The essentials:
(§4)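 Mice dosed orally at 5 mg/kg in 1% (w/v) aqueous methylcellulose. Blood and brain sampled 2 h post-dose; brain:blood ratio derived from these levels; mean of three mice.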

Series [22] deals with Gamma-secretase. Nature of the series: (§5) Inhibition of gamma-secretase in human SHSY5Y cells expressing human recombinant APP assessed as increase in Abeta38 level after 24 hrs by DELFIA. To be noted: sh-sy5y. It counts as cell-based.
Series [23] concerns the target T1, Gamma-secretase (Homo sapiens). The series is described as §5. It counts as cell-based. To be noted: SH-SY5Y.
Series [24] in a line: Drug level in mouse brain at 5 mg/kg, po after 2 hrs. It counts as ADME, organism-based. To be noted: read-out: Drug uptake. The arrangement: dose 5 mg/kg, route oral. The essentials:
as §4

In series [25] the target is Gamma-secretase. Nature of the series: Inhibition of gamma-secretase in human SHSY5Y cells expressing human recombinant APP assessed as effect on Abeta40 level after 24 hrs by DELFIA. It counts as cell-based. To be noted: sh-sy5y.
Another series deals with CV-1. Nature of the series: Inhibition of gamma-secretase expressed in african green monkey CV1 cells coexpressing Gal4 DNA-binding/transactivation domain assessed as inhibition of notch processing by luciferase reporter assay at 20 uM. Type of series: cell-based.
The nature of series [26]: Oral bioavailability in mouse at 10 mg/kg. It counts as ADME, organism-based. To be noted: in vivo. The essentials: as §3
Series [27] deals with Gamma-secretase. Nature of the series: (§6) Inhibition of gamma-secretase in human SHSY5Y cells expressing human recombinant APP assessed as decrease in Abeta42 level after 24 hrs by DELFIA. Type of series: cell-based. To be noted: sh-sy5y.
Series [28] deals with T1, Gamma-secretase (Homo sapiens). The series is described as §6. Type of series: cell-based. To be noted: SH-SY5Y.

Structures are written as SMILES.

As usually defined, the half-life is the time needed for the level to fall by half in the phase considered. As a reminder, the bioavailability is the share of a dose that reaches the circulation, judged against a reference dose that is usually intravenous. For orientation: inhibition means the relative decrease from the control value, in per cent. What is called IC50 is the concentration needed to halve the response being measured. Broadly, the pIC50 is the IC50 on a negative log10 scale, so that one unit is a factor of ten. Consider `CC(C)CC[C@H](c1ncc(C(F)(F)F)cn1)N1CC[C@@H](CC(=O)[O-])C[C@H]1c1ccc(C(F)(F)F)cc1.[Na+]`, for which the figures for the half-life in [1] and in [2] were 3 h and 3.1 h, respectively. For the same compound, the Vd in series [3] was 3 L/kg; in series [5], 1.2 L/kg. The bioavailability in [4] is 95%; in [10], over 100%. Besides, the clearance stood at 5 mL/min/kg in series [6] and 9 mL/min/kg in [12]. Further, the inhibition in [7] was 17%. In [8], the IC50 was 25.1 µM. Besides, the pIC50 was 6.1 at Gamma-secretase [9] and under 4.7 on Gamma-secretase [11].
The term pEC50 denotes the negative decadic logarithm of the EC50, by convention in mol/L. Consider `CC(C)CC[C@H](c1ccc(C(F)(F)F)nc1)N1CC[C@@H](CC(=O)[O-])C[C@H]1c1ccc(C(F)(F)F)cc1.[Na+]`, for which the clearance turned out to be 4 mL/min/kg in series [13], 4 mL/min/kg in series [18] and 3 mL/min/kg in series [6]. Further, the pIC50 was found to be 4 at Gamma-secretase [14]; 6.5 at Gamma-secretase [9]; 4.4 at Gamma-secretase [25]; 5.2 on Gamma-secretase [11]; 6 at Gamma-secretase [27]. Further, the half-life is 5.2 h in series [2], 4.3 h in [16] and 6.6 h in series [19]. In addition, the Vd in [15] turned out to be 1.4 L/kg; in series [5] it was 1.1 L/kg; in series [20], 2.3 L/kg. For the same compound, the results for the bioavailability in series [17], in [10] and in series [26] were over 100%, 72% and over 100%, respectively. The IC50 in the series on SH-SY5Y is 100 µM; in [8], over 20 µM. In addition, the results for the concentration at 2 h in series [21] and in [24] were 5.6 µM and 4.2 µM, respectively. Besides, at Gamma-secretase [22], the pEC50 is reported as 6.3. In addition, the Activity result in series [23] and in series [28] was “Dose-dependent effect” throughout. Moreover, in the series with CV-1, the inhibition worked out at 24%.
Take `CC(C)[C@H](c1ccc(C(F)(F)F)nc1)N1CC[C@@H](CC(=O)[O-])C[C@H]1c1ccc(C(F)(F)F)cc1.[Na+]`: the pIC50 at Gamma-secretase [14] was under 4; on Gamma-secretase [9], 5.4; at Gamma-secretase [25], under 4; at Gamma-secretase [11], under 4.7; at Gamma-secretase [27] it was 6. The IC50 with SH-SY5Y was over 100 µM; in [8], over 20 µM. For the same compound, the inhibition stood at 24% in series [7] and 21% with CV-1. Moreover, the pEC50 on Gamma-secretase [22] is given as 5. Besides, the Activity result in series [23] and in series [28] was “Dose-dependent effect” each time.

Source of the values: ChEMBL document CHEMBL1159115, “Piperidine-derived gamma-secretase modulators” (Bioorg Med Chem Lett, 2010).
